Here are results for 67 compounds from ChEMBL document CHEMBL1154748, “4-Pyridylanilinothiazoles that selectively target von Hippel-Lindau deficient renal cell carcinoma cells by inducing autophagic cell death” (2010).

Where only a bound is given, the exact number is not on record here.

Usually GI50 stands for the concentration that inhibits growth by half.

Assay [1] in a line: Growth inhibition of VHL-null human RCC4 cells after 4 days by XTT assay. The format is functional. As to conditions: RCC4, 96 h. The method in brief: (§1)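 XTT read-out: 5000 cells/well plated, vehicle or drug added next day, 4-day exposure. Then phenol red-free medium with 0.3 mg/mL XTT, 20% FCS and 2.65 μg/mL N-methyldibenzopyrazine methyl sulfate, 1-2 h at 37 °C, absorbance at 450 nm. GI50 by linear interpolation; single determinations in triplicate. Ratio is the intraexperiment RCC4-VHL GI50 / RCC4 GI50.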
A general note: Formazan colour is commonly taken as a measure of viable cells.

A short description of assay [2]: Ratio of IC50 for human RCC4-VHL cells to IC50 for VHL-null human RCC4 cells. The format is functional. The method in brief:
as §1

`c1ccc(Nc2nc(-c3ccncc3)cs2)cc1` yielded a GI50 in assay [1] of 7 µM. For the same compound, the RatioGI50 in assay [2] is over 10.
`FC(F)(F)c1ccc(Nc2nc(-c3ccncc3)cs2)cc1` had a concentration for 50% growth inhibition (GI50) in assay [1] of over 40 µM.
On to `Cc1cccc(Nc2nc(-c3cccnc3)cs2)c1`, for which, in assay [1], the 50% growth inhibitory concentration (GI50) is over 40 µM.
The compound `Cc1cccc(Nc2nc(-c3ccncc3F)cs2)c1` came in with a GI50 in assay [1] of 2 µM. Moreover, the RatioGI50 in assay [2] is on record as over 20.
In turn, `Clc1ccc(Nc2nc(-c3ccncc3)cs2)cc1Cl` gave a GI50 in assay [1] of 13.5 µM. Also, the RatioGI50 in assay [2] is given as over 3.
For the compound `Cc1ccccc1Nc1nc(-c2ccncc2)cs1`, in assay [1], the GI50 was over 40 µM.
In the case of `Cc1cccc(Nc2nc(-c3ccccn3)cs2)c1`, halving of growth in assay [1] (GI50) required 37 µM. For the same compound, the RatioGI50 in assay [2] is listed as 0.9.
Compound `Cc1ccc(Nc2nc(-c3ccncc3)c(CO)s2)cc1` yielded a GI50 in assay [1] of 14 µM. The RatioGI50 in assay [2] is on record as 1.2.
For the compound `Cc1cccc(Nc2nc(-c3ccnc(C)c3)cs2)c1`, the GI50 in assay [1] was over 40 µM.
For the compound `Oc1ccc(Nc2nc(-c3ccccn3)cs2)cc1`, the GI50 in assay [1] is 36 µM. Moreover, the RatioGI50 in assay [2] was 0.7.
In turn, `Oc1cccc(Nc2nc(-c3ccncc3)cs2)c1` displayed a GI50 in assay [1] of 28.5 µM. Besides, the RatioGI50 in assay [2] was over 3.
`O=[N+]([O-])c1ccccc1Nc1nc(-c2ccncc2)cs1` gave a GI50 in assay [1] of over 40 µM.
For the compound `Cc1cccc(Nc2nc(-c3ccncc3)cs2)c1`, the GI50 in assay [1] worked out at 2.1 µM. The RatioGI50 in assay [2] is on record as 19.
Turning to `CCOC(=O)c1sc(Nc2ccc3c(c2)CCC3)nc1-c1ccncc1`, in assay [1], the 50% growth inhibitory concentration (GI50) is over 40 µM.
For the compound `Cc1cccc(Nc2nc(-c3cc(Cl)nc(Cl)c3)cs2)c1`, the GI50 in assay [1] worked out at 15 µM. The RatioGI50 in assay [2] is recorded as 2.3.
In turn, `Cc1cccc(Nc2nc(-c3ccncc3[N+](=O)[O-])cs2)c1` came in with a GI50 in assay [1] of 8.2 µM. Also, the RatioGI50 in assay [2] worked out at 4.1.
The matching figures for `CC(=O)Nc1cnccc1-c1csc(Nc2cccc(C)c2)n1`: 33.3 µM and 1.
As for `CCc1cccc(Nc2nc(-c3ccncc3)cs2)c1`, halving of growth in assay [1] (GI50) required 2.5 µM. In assay [2], the RatioGI50 is reported as 9.6.
For `O=C(Nc1nc(-c2ccncc2)cs1)c1ccccc1`, in assay [1], the GI50 is over 40 µM.
Consider `COc1cccc(Nc2nc(-c3ccncc3)cs2)c1`, for which growth in assay [1] was halved (GI50) at 3 µM. Also, the RatioGI50 in assay [2] is 17.
On to `Cc1cccc(Nc2nc(-c3ccncc3C)cs2)c1`, for which the GI50 in assay [1] is 5.2 µM. In addition, the RatioGI50 in assay [2] is over 7.7.
`COC(=O)CCc1sc(Nc2cccc(C)c2)nc1-c1ccncc1` returned a GI50 in assay [1] of over 40 µM.
For the compound `COc1ccc(Nc2nc(-c3ccncc3)cs2)cc1`, in assay [1], growth was halved (GI50) at 14 µM. Also, the RatioGI50 in assay [2] is 3.6.
Regarding `N#Cc1cccc(Nc2nc(-c3ccncc3)cs2)c1`, the GI50 in assay [1] was over 40 µM.
Turning to `Cc1ccc(Nc2nc(-c3ccncc3)cs2)cc1O`, growth in assay [1] was halved (GI50) at 12 µM. Moreover, in assay [2], the RatioGI50 came out at 4.6.
The compound `Oc1ccc(Nc2nc(-c3cccnc3)cs2)cc1` yielded a concentration for 50% growth inhibition (GI50) in assay [1] of over 40 µM.
With `COC(=O)/C=C/c1sc(Nc2cccc(C)c2)nc1-c1ccncc1`, it took 2.5 µM to inhibit growth in assay [1] by half (GI50). The RatioGI50 in assay [2] is 2.8.
Consider `FC(F)(F)c1cccc(Nc2nc(-c3ccncc3)cs2)c1`, for which the 50% growth inhibitory concentration (GI50) in assay [1] is over 40 µM.
In turn, `COc1cc(Nc2nc(-c3ccncc3)cs2)cc(OC)c1OC` registered a GI50 in assay [1] of over 40 µM.
Consider `Cc1cccc(Nc2nc(-c3ccnc(C#CCO)c3)cs2)c1`, for which the GI50 in assay [1] came to 9.3 µM. Also, the RatioGI50 in assay [2] is recorded as 1.6.
The matching figures for `Clc1ccccc1Nc1nc(-c2ccncc2)cs1`: 27.6 µM and over 1.4.
Compound `Fc1ccccc1Nc1nc(-c2ccncc2)cs1` came in with a GI50 in assay [1] of 14.3 µM. In assay [2], the RatioGI50 is over 2.8.
`OCCc1ccc(Nc2nc(-c3ccncc3)cs2)cc1` returned a GI50 in assay [1] of 5 µM. Also, the RatioGI50 in assay [2] was 16.
The matching figures for `c1ccc(Nc2nc(-c3ccccn3)cs2)cc1`: 35.1 µM and 0.9.
For `Cc1cccc(Nc2nc(-c3ccncc3)c(CN3CCOCC3)s2)c1`, the GI50 in assay [1] was determined as 2.5 µM. Also, the RatioGI50 in assay [2] was 4.8.
Regarding `Cc1cc(C)cc(Nc2nc(-c3ccncc3)cs2)c1`, the concentration for 50% growth inhibition (GI50) in assay [1] was found to be 4.5 µM. Besides, the RatioGI50 in assay [2] is over 9.
In assay [1], `Cc1cccc(Nc2nc(-c3ccncc3N)cs2)c1` registered a GI50 of over 40 µM.
In assay [1], `CC(C)c1cccc(Nc2nc(-c3ccncc3)cs2)c1` returned a concentration for 50% growth inhibition (GI50) of 17 µM. Further, the RatioGI50 in assay [2] stood at 1.4.
`CC(C)(C)c1cccc(Nc2nc(-c3ccncc3)cs2)c1`: the GI50 in assay [1] was over 40 µM.
Take `COc1ccc(Nc2nc(-c3ccncc3)cs2)cc1OC`: the GI50 in assay [1] was 24 µM. The RatioGI50 in assay [2] is reported as 1.9.
Regarding `Cc1cccc(C)c1Nc1nc(-c2ccncc2)cs1`, in assay [1], the GI50 is over 40 µM.
In assay [1], `Cc1cccc(Nc2nc(-c3ccncc3)c(CCCO)s2)c1` had a 50% growth inhibitory concentration (GI50) of 3.6 µM. The RatioGI50 in assay [2] was 3.7.
For `c1ccc(Nc2nc(-c3cccnc3)cs2)cc1`, the 50% growth inhibitory concentration (GI50) in assay [1] is over 40 µM.
Regarding `FC(F)(F)c1ccccc1Nc1nc(-c2ccncc2)cs1`, the GI50 in assay [1] was over 40 µM.
The same measure, in the same setting: the result for `c1cc(-c2csc(Nc3ccc4c(c3)OCO4)n2)ccn1` reads over 40 µM; that for `O=[N+]([O-])c1cccc(Nc2nc(-c3ccncc3)cs2)c1`, over 40 µM.
The compound `O=[N+]([O-])c1ccc(Nc2nc(-c3ccncc3)cs2)cc1` yielded a GI50 in assay [1] of over 40 µM.
Turning to `COc1ccc(C(=O)Nc2nc(-c3ccncc3)cs2)cc1`, the GI50 in assay [1] is over 40 µM.
In assay [1], `Cc1cccc(Nc2nc(-c3ccncc3)c(C(=O)NCCCN3CCOCC3)s2)c1` came in with a GI50 of over 40 µM.
In assay [1], `Cc1ccc(Nc2nc(-c3ccncc3)cs2)cc1C` registered a GI50 of 6.5 µM. Also, the RatioGI50 in assay [2] is 6.4.
The matching figures for `CCc1cc(-c2csc(Nc3cccc(C)c3)n2)ccn1`: 6.4 µM and over 6.3.
In assay [1], `Cc1cccc(Nc2nc(-c3ccncc3)c(C=O)s2)c1` yielded a GI50 of 15 µM.
On the same count and under the same terms, the result for `Cc1cccc(Nc2nc(-c3cc[n+]([O-])cc3)cs2)c1` reads over 40 µM; that for `Fc1cccc(F)c1Nc1nc(-c2ccncc2)cs1`, over 40 µM.
For `C#Cc1cnccc1-c1csc(Nc2cccc(C)c2)n1`, it took 1.35 µM to inhibit growth in assay [1] by half (GI50). For the same compound, in assay [2], the RatioGI50 is 4.4.
With `C#Cc1cc(-c2csc(Nc3cccc(C)c3)n2)ccn1`, growth in assay [1] was halved (GI50) at 17.8 µM. Further, the RatioGI50 in assay [2] is over 2.2.
With `CN(C)CCc1ccc(Nc2nc(-c3ccncc3)cs2)cc1`, halving of growth in assay [1] (GI50) required 50 µM. Further, the RatioGI50 in assay [2] was determined as 1.2.
Consider `Fc1cccc(Nc2nc(-c3ccncc3)cs2)c1`, for which, in assay [1], the GI50 was over 40 µM.
`Cc1cccc(N(CCO)c2nc(-c3ccncc3)cs2)c1`: in assay [1], the GI50 is over 40 µM.
On the same count and under the same terms, the result for `Cc1cccc(Nc2nc(-c3ccncc3)c(C(=O)NCCN(C)C)s2)c1` reads over 40 µM.
`CCOC(=O)c1sc(Nc2cccc(C)c2)nc1-c1ccncc1` showed a concentration for 50% growth inhibition (GI50) in assay [1] of over 40 µM.
For `Cc1cccc(Nc2nc(Cc3cccnc3)cs2)c1`, the GI50 in assay [1] is over 40 µM.
In assay [1], `COc1cc(Nc2nc(-c3ccncc3)cs2)cc(OC)c1` came in with a concentration for 50% growth inhibition (GI50) of over 40 µM.
On to `Cc1cccc(CNc2nc(-c3ccncc3)cs2)c1`, for which, in assay [1], the GI50 was over 40 µM.
In assay [1], `Cc1cccc(C(=O)Nc2nc(-c3ccncc3)cs2)c1` came in with a GI50 of over 40 µM.
`N#Cc1ccc(Nc2nc(-c3ccncc3)cs2)cc1` displayed a concentration for 50% growth inhibition (GI50) in assay [1] of over 40 µM.
In assay [1], `Cc1ccc(C(=O)Nc2nc(-c3ccncc3)cs2)cc1` returned a GI50 of over 40 µM.
